Results taken from ChEMBL document CHEMBL1142201, “Tolerance to the glycopeptides vancomycin and teicoplanin in coagulase-negative staphylococci” (2007).

How the values were obtained:
Assay type in all cases: functional
[1] = test system: Staphylococcus lugdunensis; experiment: Antibacterial activity against coagulase-negative Staphylococcus lugdunensis 111A223 isolate assessed as bacterial counts at 10 times MIC after 6 hrs
Method in brief: (§1)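 CLSI time-kill in 50 ml Mueller-Hinton broth. Mean starting inoculum 5.6 log10 CFU/ml; vancomycin or teicoplanin at 10× MIC, with MIC from CLSI agar dilution. Counts taken just before and 6 and 24 h after antibiotic addition: samples diluted 10-fold to avoid carryover and plated in duplicate on prewarmed blood agar. Result given as Δlog CFU/ml; each strain run in duplicate.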

[2] = test system: Staphylococcus lugdunensis; experiment: Reduction of vancomycin-tolerant Staphylococcus lugdunensis 111A53 isolate assessed as bacterial counts at 5 times MIC after 6 hrs by time-kill curve method
Method in brief: (§2)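 CLSI time-kill in 50 ml Mueller-Hinton broth, mean starting inoculum 5.6 log10 CFU/ml. Vancomycin or teicoplanin at 5×, 10× or 20× the agar-dilution MIC. Viable counts taken before and 6 and 24 h after antibiotic addition; samples diluted 10-fold and plated in duplicate on prewarmed blood agar. Change reported as mean log CFU/ml.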

[3] = test system: Staphylococcus lugdunensis; experiment: Reduction of vancomycin-tolerant Staphylococcus lugdunensis 111A53 isolate assessed as bacterial counts at 20 times MIC after 6 hrs by time-kill curve method; method in brief: as §2
[4] = test system: Staphylococcus lugdunensis; experiment: Reduction of teicoplanin-tolerant Staphylococcus lugdunensis 111A91 isolate assessed as bacterial counts at 5 times MIC after 24 hrs by time-kill curve method; method in brief: as §2
[5] = test system: Staphylococcus lugdunensis; experiment: Reduction of teicoplanin-tolerant Staphylococcus lugdunensis 111A91 isolate assessed as bacterial counts at 10 times MIC after 24 hrs by time-kill curve method; method in brief: as §2
[6] = test system: Staphylococcus lugdunensis; experiment: Antibacterial activity against coagulase-negative Staphylococcus lugdunensis 111A229 isolate assessed as bacterial counts at 10 times MIC after 6 hrs; method in brief: as §1
[7] = test system: Staphylococcus lugdunensis; experiment: Antibacterial activity against coagulase-negative Staphylococcus lugdunensis ATCC 43809 assessed as bacterial counts at 10 times MIC after 24 hrs; method in brief: as §1
[8] = test system: Staphylococcus lugdunensis; experiment: Antibacterial activity against coagulase-negative Staphylococcus lugdunensis 111A229 isolate assessed as bacterial counts at 10 times MIC after 24 hrs; method in brief: as §1
[9] = test system: Staphylococcus lugdunensis; experiment: Reduction of teicoplanin-tolerant Staphylococcus lugdunensis 111A91 isolate assessed as bacterial counts at 10 times MIC after 6 hrs by time-kill curve method; method in brief: as §2
[10] = test system: Staphylococcus lugdunensis; experiment: Antibacterial activity against coagulase-negative Staphylococcus lugdunensis 111A91 isolate assessed as bacterial counts at 10 times MIC after 24 hrs; method in brief: as §1
Staphylococcus [11] = experiment: Antibacterial activity against coagulase-negative Staphylococcus assessed as bacterial counts at 10 times MIC after 24 hrs; method in brief: as §1
[12] = test system: Staphylococcus lugdunensis; experiment: Reduction of teicoplanin-tolerant Staphylococcus lugdunensis 111A91 isolate assessed as bacterial counts at 5 times MIC after 6 hrs by time-kill curve method; method in brief: as §2
[13] = test system: Staphylococcus lugdunensis; experiment: Reduction of vancomycin-tolerant Staphylococcus lugdunensis 111A53 isolate assessed as bacterial counts at 10 times MIC after 6 hrs by time-kill curve method; method in brief: as §2
[14] = test system: Staphylococcus lugdunensis; experiment: Antibacterial activity against coagulase-negative Staphylococcus lugdunensis ATCC 49576 assessed as bacterial counts at 10 times MIC after 24 hrs; method in brief: as §1
[15] = test system: Staphylococcus lugdunensis; experiment: Antibacterial activity against coagulase-negative Staphylococcus lugdunensis ATCC 49576 assessed as bacterial counts at 10 times MIC after 6 hrs; method in brief: as §1
[16] = test system: Staphylococcus lugdunensis; experiment: Reduction of vancomycin-tolerant Staphylococcus lugdunensis 111A53 isolate assessed as bacterial counts at 10 times MIC after 24 hrs by time-kill curve method; method in brief: as §2
[17] = test system: Staphylococcus lugdunensis; experiment: Reduction of vancomycin-tolerant Staphylococcus lugdunensis 111A53 isolate assessed as bacterial counts at 5 times MIC after 24 hrs by time-kill curve method; method in brief: as §2
Staphylococcus [18] = experiment: Antibacterial activity against coagulase-negative Staphylococcus assessed as bacterial counts at 10 times MIC after 6 hrs; method in brief: as §1
[19] = test system: Staphylococcus lugdunensis; experiment: Reduction of teicoplanin-tolerant Staphylococcus lugdunensis 111A91 isolate assessed as bacterial counts at 20 times MIC after 6 hrs by time-kill curve method; method in brief: as §2
[20] = test system: Staphylococcus lugdunensis; experiment: Reduction of vancomycin-tolerant Staphylococcus lugdunensis 111A53 isolate assessed as bacterial counts at 20 times MIC after 24 hrs by time-kill curve method; method in brief: as §2
[21] = test system: Staphylococcus lugdunensis; experiment: Antibacterial activity against coagulase-negative Staphylococcus lugdunensis ATCC 43809 assessed as bacterial counts at 10 times MIC after 6 hrs; method in brief: as §1
[22] = test system: Staphylococcus lugdunensis; experiment: Ratio of MBC to MIC against teicoplanin-tolerant Staphylococcus lugdunensis 111A91 isolate
Method in brief: (§3)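 MBC/MIC by CLSI broth method, starting inoculum between 10^5 and 10^6 CFU/ml in Mueller-Hinton broth. Vancomycin and teicoplanin tested; S. aureus ATCC 25923 quality control included in each assay. Three separate assays, each ratio reported individually.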

[23] = test system: Staphylococcus lugdunensis; experiment: Ratio of MBC to MIC against vancomycin-tolerant Staphylococcus lugdunensis 111A53 isolate; method in brief: as §3
[24] = test system: Staphylococcus lugdunensis; experiment: Antibacterial activity against coagulase-negative Staphylococcus lugdunensis 111A223 isolate assessed as bacterial counts at 10 times MIC after 24 hrs; method in brief: as §1
[25] = test system: Staphylococcus lugdunensis; experiment: Antibacterial activity against coagulase-negative Staphylococcus lugdunensis 111A53 isolate assessed as bacterial counts at 10 times MIC after 6 hrs; method in brief: as §1
[26] = test system: Staphylococcus lugdunensis; experiment: Antibacterial activity against coagulase-negative Staphylococcus lugdunensis isolate assessed as bacterial counts at 10 times MIC after 6 hrs; method in brief: as §1
[27] = test system: Staphylococcus lugdunensis; experiment: Antibacterial activity against coagulase-negative Staphylococcus lugdunensis 111A53 isolate assessed as bacterial counts at 10 times MIC after 24 hrs; method in brief: as §1
[28] = test system: Staphylococcus lugdunensis; experiment: Antibacterial activity against coagulase-negative Staphylococcus lugdunensis isolate assessed as bacterial counts at 10 times MIC after 24 hrs; method in brief: as §1
[29] = test system: Staphylococcus lugdunensis; experiment: Reduction of teicoplanin-tolerant Staphylococcus lugdunensis 111A91 isolate assessed as bacterial counts at 20 times MIC after 24 hrs by time-kill curve method; method in brief: as §2
[30] = test system: Staphylococcus lugdunensis; experiment: Antibacterial activity against coagulase-negative Staphylococcus lugdunensis 111A91 isolate assessed as bacterial counts at 10 times MIC after 6 hrs; method in brief: as §1

With `CN[C@H](CC(C)C)C(=O)N[C@H]1C(=O)N[C@@H](CC(N)=O)C(=O)N[C@H]2C(=O)N[C@H]3C(=O)N[C@H](C(=O)N[C@H](C(=O)O)c4cc(O)cc(O)c4-c4cc3ccc4O)[C@H](O)c3ccc(c(Cl)c3)Oc3cc2cc(c3O[C@@H]2O[C@H](CO)[C@@H](O)[C@H](O)[C@H]2O[C@H]2C[C@](C)(N)[C@H](O)[C@H](C)O2)Oc2ccc(cc2Cl)[C@H]1O` [VANCOMYCIN] the deltalog10CFU/ml [1] was -0.67, the log10CFU/ml [2] was -0.05 and the log10CFU/ml [3] was -0.07. For the same compound, the log10CFU/ml [4] was -3.9, the log10CFU/ml [5] was -3.53 and the deltalog10CFU/ml [6] was -2.24. The deltalog10CFU/ml [7] was -2.18, the deltalog10CFU/ml [8] was -2.42 and the log10CFU/ml [9] was -0.31. For the same compound, the deltalog10CFU/ml [10] was -3.53, the deltalog10CFU/ml (Staphylococcus [11]) was -4.8 and the log10CFU/ml [12] was -1.16. It also gave a log10CFU/ml [13] of -0.31, a deltalog10CFU/ml [14] of -3.91 and a deltalog10CFU/ml [15] of -1.38. For the same compound, the log10CFU/ml [16] was -1.94, the log10CFU/ml [17] was -1.72 and the deltalog10CFU/ml (Staphylococcus [18]) was -2.98. The log10CFU/ml [19] was -0.56, the log10CFU/ml [20] was -1.74 and the deltalog10CFU/ml [21] was -0.21. For the same compound, the Ratio [22] was 64, the Ratio [23] was 8 and the deltalog10CFU/ml [24] was -1.65. For the same compound, the deltalog10CFU/ml [25] was -0.31, the deltalog10CFU/ml [26] was -1.17 and the deltalog10CFU/ml [27] was -1.94. It also gave a deltalog10CFU/ml [28] of -4.1, a log10CFU/ml [29] of -2.83 and a deltalog10CFU/ml [30] of -0.31.
